Experimental data reported in PubChem BioAssay.
Calls of active or inactive are those of the source.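 How the source made its calls, unless noted: active means viability at or below 10% of carrier control in both of two separate runs; inconclusive means viability at or below 10% in only one of the two runs; inactive means the rest.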

Experiments:
[1] = Her2 expression decrease, cell viability multiplex – SKBR3 breast tumor cells, AlphaScreen, ATP viability, primary screen (AID 461;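 active means Her2 level under about 52% in both replicate screens, with viability over 70% of control, limit read from the data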;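 on Her2 level: lower value means less Her2 protein in the cells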;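 on viability: percent of carrier control wells set as 100% viability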); conditions: SKBR3 Her2 protein level, 18-24 h, measured here: SKBR3 viability, ATP luminescence, at 10 µM
[2] = molecular target: Receptor tyrosine-protein kinase erbB-2 (Homo sapiens) (UniProt P04626); experiment: as above; conditions: 18-24 h, at 10 µM, stronger effect = lower value
[3] = reduced viability of SK-BR-3 breast cancer cells – cell-based, 24 h, human, pilot screen (AID 572); conditions: SK-BR-3 viability, CellTiter-Glo luminescence, at 10 µM, stronger effect = lower value;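 further: compound exposure lasted between 18 and 24 h rather than exactly 24 h; 100% = carrier-treated control wells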
[4] = HUVEC growth inhibition – cell-based, human, primary screen (AID 575;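 active means viability at or below 30% in both replicate assays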;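 further: 100% = median of untreated cell wells with 0.1% DMSO on each plate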); conditions: HUVEC proliferation, CellTiter-Glo luminescence, 72 h; at 10 µM; stronger effect = lower value
In short: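 system = HUVEC primary cells | amount = 1250 cells/well | buffer or medium = supplemented EBM, 2% fetal bovine serum | dosing = single-point 10 µM, DMSO 0.1% final | times = 72 h compound incubation | detection = CTG luminescence | read-out = % viability relative to median vehicle-well signal on each plate | control set = vehicle and MePR control wells | format = collagen-coated 384-well format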

[5] = H69AR cell proliferation blockers – human, duplicate replicates, primary screen (AID 580;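 active means viability at or under a set limit in both replicates, limit being median viability minus 3 SD, cut at about 48% in these data, passing the limit was not always enough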;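 further: 100% = mean luminescence of untreated wells and 0% = no signal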); conditions: H69AR lung tumor cells viability, ATP luminescence, 72 h; at 10 µM; stronger effect = lower value
[6] = MRP1 drug-resistance reversers in H69AR cells – cell-based, doxorubicin co-treatment, pilot screen (AID 601;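 active means viability loss from added drug above about 55%, and viability with drug at most 40%, in both replicates, limit read from the data, passing the limit was not always enough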); conditions: CellTiter-Glo, 72 h, at 10 µM; for differential viability (reversal): stronger effect = higher value
[7] = yeast transport mutant growth inhibition pilot in 384-well plates, post-Golgi transport modulator project (AID 636; in the data active means inhibition above about 31%); conditions: absorbance 615 nm, about 18 h, stronger effect = higher value
[8] = growth suppression of yeast trafficking mutant, preliminary HTS, modulators of trafficking downstream of Golgi apparatus project, 1536-format plate, OD 615 nm (AID 637; in the data active means inhibition above about 30%); conditions: yeast transport mutant growth, absorbance 615 nm, 18 h; stronger effect = higher value
[9] = H69AR cells + 2 uM doxorubicin, measured here: viability with 2 uM doxorubicin, stronger effect = lower value
[10] = H69AR cells, compound alone cytotoxicity

Receptor tyrosine-protein kinase erbB-2 (Homo sapiens), sequence (P04626 whole entry, looked up): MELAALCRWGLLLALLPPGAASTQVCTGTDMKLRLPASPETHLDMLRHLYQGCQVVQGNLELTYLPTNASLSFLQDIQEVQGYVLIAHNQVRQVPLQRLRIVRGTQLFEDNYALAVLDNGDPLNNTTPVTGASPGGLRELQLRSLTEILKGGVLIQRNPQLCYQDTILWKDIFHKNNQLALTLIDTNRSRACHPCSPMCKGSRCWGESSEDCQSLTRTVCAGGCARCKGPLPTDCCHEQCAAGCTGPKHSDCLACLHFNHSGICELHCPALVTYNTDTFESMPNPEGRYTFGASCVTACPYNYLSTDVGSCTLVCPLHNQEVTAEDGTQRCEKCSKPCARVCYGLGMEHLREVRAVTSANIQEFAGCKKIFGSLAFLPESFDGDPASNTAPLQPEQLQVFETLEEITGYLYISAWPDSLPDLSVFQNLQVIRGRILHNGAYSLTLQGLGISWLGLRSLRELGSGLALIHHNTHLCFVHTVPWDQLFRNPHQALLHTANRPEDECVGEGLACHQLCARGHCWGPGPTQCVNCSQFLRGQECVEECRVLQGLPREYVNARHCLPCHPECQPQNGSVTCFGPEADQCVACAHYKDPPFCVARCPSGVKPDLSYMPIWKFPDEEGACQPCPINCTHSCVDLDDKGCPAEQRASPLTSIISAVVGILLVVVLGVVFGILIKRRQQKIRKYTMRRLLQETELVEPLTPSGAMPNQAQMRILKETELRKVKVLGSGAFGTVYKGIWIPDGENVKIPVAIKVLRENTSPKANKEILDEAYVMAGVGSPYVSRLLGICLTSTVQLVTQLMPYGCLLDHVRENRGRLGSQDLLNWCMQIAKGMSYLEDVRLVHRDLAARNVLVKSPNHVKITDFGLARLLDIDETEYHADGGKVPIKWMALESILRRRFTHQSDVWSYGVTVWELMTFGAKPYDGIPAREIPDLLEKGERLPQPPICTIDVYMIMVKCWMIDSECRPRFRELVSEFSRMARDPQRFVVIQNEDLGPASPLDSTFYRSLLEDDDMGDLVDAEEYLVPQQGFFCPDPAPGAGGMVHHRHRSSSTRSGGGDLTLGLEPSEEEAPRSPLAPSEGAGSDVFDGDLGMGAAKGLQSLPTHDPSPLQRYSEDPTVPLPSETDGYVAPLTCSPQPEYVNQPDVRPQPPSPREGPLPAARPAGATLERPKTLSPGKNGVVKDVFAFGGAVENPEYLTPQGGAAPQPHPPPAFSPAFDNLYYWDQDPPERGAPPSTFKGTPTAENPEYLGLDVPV

| Structure (SMILES) | viability [1] [%] | Her2 level [2] | viability [3] | viability [4] | viability [5] | differential viability (reversal) ([6]; H69AR cells + 2 uM doxorubicin) | viability [6, 9] [%] | viability [6, 10] [%] | inhibition [7] | inhibition [8] |
| --- | --- | --- | --- | --- | --- | --- | --- | --- | --- | --- |
| Cc1cccc(N(C)C(=O)c2cc3cc4ccc(C)cc4nc3o2)c1 | 89 | 73.5% (inactive) | 89% (inactive) | 57.1% (inactive) | 12% (active) | -36.7% (inactive) | 48.8 | 12 | -4% (inactive) | -4.26% (inactive) |
| O=C(Cc1ccc(Br)cc1)N1CCCCCC1 | 108 | 106% (inactive) | 108% (inactive) | 115% (inactive) | 97.9% (inactive) | 8.29% (inactive) | 89.6 | 97.9 | -4.08% (inactive) | -0.49% (inactive) |
| CC(C)Oc1cccc(-c2cc(C(=O)N3CCN(S(C)(=O)=O)CC3)c3ccccc3n2)c1 | 90.5 | 94% (inactive) | 90.5% (inactive) | 64% (inactive) | 65.7% (inactive) | -9.72% (inactive) | 75.4 | 65.7 | -1.84% (inactive) | -6.03% (inactive) |
| CC1Cc2ccccc2N1C(=O)c1cnsn1 (stereo not given) | 136 | 103% (inactive) | 136% (inactive) | 86.3% (inactive) | 97.8% (inactive) | 10.4% (inactive) | 87.4 | 97.8 | -6.71% (inactive) | -10.8% (inactive) |
| c1ccc2c(c1)nc(-c1ccncc1)n1nnnc21 | 96.5 | 99.5% (inactive) | 96.5% (inactive) | 93.5% (inactive) | 93.2% (inactive) | 8.75% (inactive) | 84.4 | 93.2 | -6% (inactive) | -0.16% (inactive) |
| Cn1c(=O)c2c3c(sc2n2c(SCC(=O)c4ccc(Cl)cc4)nnc12)COC(C)(C)C3 | 119 | 102% (inactive) | 119% (inactive) | 76.6% (inactive) | 79.7% (inactive) | 23.3% (inactive) | 56.4 | 79.7 | -0.91% (inactive) | -2.7% (inactive) |
| Cc1cc(C)nc(NS(=O)(=O)c2ccc(NC(=O)Cn3c(=O)oc4ccccc43)cc2)n1 | 89.5 | 101% (inactive) | 89.5% (inactive) | 89% (inactive) | 86.7% (inactive) | 2.6% (inactive) | 84.2 | 86.7 | -0.9% (inactive) | 2% (inactive) |
| CC(C)=CCC(C)(C)C1OCCN1C(=O)c1ccccc1 (stereo not given) | 84.5 | 99% (inactive) | 84.5% (inactive) | 82.4% (inactive) | 98% (inactive) | 8.65% (inactive) | 89.3 | 98 | -3.77% (inactive) | 2.3% (inactive) |
| Cc1nnc2ccc(N3CCC4(CC3)OCCO4)nn12 | 101 | 89.5% (inactive) | 101% (inactive) | 100% (inactive) | 108% (inactive) | 11.1% (inactive) | 96.5 | 108 | -6.22% (inactive) | -3% (inactive) |
| CC(C)(C)n1nnnc1C(c1cccs1)N1CCN(Cc2ccccc2)CC1 (stereo not given) | 90 | 98.5% (inactive) | 90% (inactive) | 86% (inactive) | 84.3% (inactive) | 0.73% (inactive) | 83.6 | 84.3 | -4.16% (inactive) | -2.86% (inactive) |
| O=c1c[n+]([O-])c2ccccc2n1OCc1ccccn1 | 94 | 89.5% (inactive) | 94% (inactive) | 94.7% (inactive) | 105% (inactive) | 12.1% (inactive) | 92.7 | 105 | -2.11% (inactive) | -4.29% (inactive) |
| CCC(C)(C)n1nnnc1C(c1ccc(OC)c(OC)c1)N1CCN(c2ccccc2)CC1 (stereo not given) | 85 | 86% (inactive) | 85% (inactive) | 90.2% (inactive) | 88.8% (inactive) | 9.98% (inactive) | 78.9 | 88.8 | -7.67% (inactive) | -0.16% (inactive) |
| CCOCCn1c(CN2CCN(c3cccc(Cl)c3)CC2)nc2c1c(=O)n(C)c(=O)n2C | 85 | 110% (inactive) | 85% (inactive) | 94.5% (inactive) | 80.1% (inactive) | 41.5% (inactive) | 38.6 | 80.1 | -3.07% (inactive) | -6.17% (inactive) |
| COc1cccc(OCCn2ccnc2)c1 | 90.5 | 104% (inactive) | 90.5% (inactive) | 89.6% (inactive) | 89.4% (inactive) | -3.7% (inactive) | 93.1 | 89.4 | -4.93% (inactive) | -9.21% (inactive) |
| O=C(O)CCC(=O)Nc1nc(-c2ccccc2)cs1 | 92 | 84.5% (inactive) | 92% (inactive) | 98.5% (inactive) | 91.3% (inactive) | -4.88% (inactive) | 96.1 | 91.3 | -6.4% (inactive) | -1.48% (inactive) |
| COC(=O)c1ccccc1NC(=O)Nc1cccs1 | 99.5 | 90.5% (inactive) | 99.5% (inactive) | 84.3% (inactive) | 82.4% (inactive) | 7.46% (inactive) | 74.9 | 82.4 | -3.73% (inactive) | 0% (inactive) |
